Screens deposited in PubChem by The Scripps Research Institute Molecular Screening Center.
CHRM5 antagonist: human M5 muscarinic receptor antagonists, primary screen, CHO cells, Fluo-8 calcium fluorescence; Muscarinic acetylcholine receptor M5 (Homo sapiens), P08912; CHO-hM5 cells, ACh EC80; inhibition, % at 3 µM; hit rate 0.59% among 360,000; AID 624040, 2012;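 active = inhibition above a per-plate cutoff, the mean of that plate's test compounds plus 3 SD, cut at about 27% in these data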
Target sequence (P08912 whole entry, looked up): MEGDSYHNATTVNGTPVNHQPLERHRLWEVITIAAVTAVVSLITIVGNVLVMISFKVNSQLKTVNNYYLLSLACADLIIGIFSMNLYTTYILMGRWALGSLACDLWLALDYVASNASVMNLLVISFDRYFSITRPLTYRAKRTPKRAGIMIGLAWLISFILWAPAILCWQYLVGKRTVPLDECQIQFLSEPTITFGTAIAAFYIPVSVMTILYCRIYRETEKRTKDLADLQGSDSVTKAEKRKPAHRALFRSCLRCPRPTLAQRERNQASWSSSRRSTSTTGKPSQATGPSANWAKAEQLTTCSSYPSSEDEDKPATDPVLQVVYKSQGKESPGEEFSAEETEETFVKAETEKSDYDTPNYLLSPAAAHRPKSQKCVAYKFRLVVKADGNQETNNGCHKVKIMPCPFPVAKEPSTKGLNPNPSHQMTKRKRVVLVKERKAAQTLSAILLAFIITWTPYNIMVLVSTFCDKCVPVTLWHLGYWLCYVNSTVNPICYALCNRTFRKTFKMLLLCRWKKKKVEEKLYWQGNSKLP
CHRM5 PAM: human M5 muscarinic receptor positive allosteric modulators, primary screen, CHO-K1 cells, Fluo-8 calcium fluorescence; Muscarinic acetylcholine receptor M5 (Homo sapiens), P08912; CHO-K1 hM5, ACh EC20 PAM; 0% = ACh EC20, 100% = ACh EC100; hit rate 0.3% among 360,000; AID 624038, 2012; activation, % at 3 µM;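 active = activation above the run cutoff, the mean activation of all test compounds plus 3 SD, cut at about 18% in these data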
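Measured by: Fluo-8 calcium fluorescence; material: human M5 receptor in CHO-K1 cells; schedule: Post-acetylcholine fluorescence recording 140 s; benchmarks: low control EC20 acetylcholine (0%), high control EC100 acetylcholine (100%); read-out: Max/basal fluorescence ratio as % of EC20–EC100 ACh window; compound: single dose, 3 µM nominal final test concentration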
CHRM4 PAM: human M4 muscarinic receptor positive allosteric modulators, primary screen, CHO-K1 cells, Fluo-8 calcium fluorescence. hit rate 0.4% among 360,000. activation, % at 3 µM. CHO-K1 hM4/Gqi5, ACh EC20; 0% = ACh EC20, 100% = maximal ACh. AID 624126, 2012. Muscarinic acetylcholine receptor M4 (Homo sapiens), P08173;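 active = activation above its plate's cutoff, the mean activation of sample wells plus 3 SD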
CHRM5 agonist: human M5 muscarinic receptor agonists, primary screen, CHO-K1 cells, Fluo-8 calcium fluorescence. activation, % at 3 µM. Muscarinic acetylcholine receptor M5 (Homo sapiens), P08912. hit rate 0.19% among 360,000. CHO-K1 hM5 cells; 0% DMSO wells, 100% maximal acetylcholine response. AID 624037, 2012;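 active = activation above the run's mean over test compounds plus 3 SD, cut at about 23% in these data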;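 also: signal is peak over basal fluorescence ratio across the kinetic read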
CHRM4 antagonist: human M4 muscarinic receptor antagonists, primary screen, CHO cells, Fluo-8 calcium fluorescence | Muscarinic acetylcholine receptor M4 (Homo sapiens), P08173 | CHO-hM4 cells, ACh EC80 | inhibition, % at 3 µM | hit rate 0.73% among 360,000;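 active = inhibition above its plate's cutoff, the mean inhibition of sample wells plus 3 SD, cut at about 27% in these data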
M4 ag: human M4 muscarinic receptor agonists, primary screen, CHO-K1 cells, Fluo-8 calcium fluorescence; activation, % at 3 µM; CHO-K1 hM4/Gqi5; vehicle 0%, full acetylcholine response 100%; hit rate 0.14% among 360,000; AID 624127, 2012; Muscarinic acetylcholine receptor M4 (Homo sapiens), P08173;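 active = activation above the run mean over all test wells plus 3 SD, cut at about 32% in these data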;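 also: peak over basal fluorescence ratio per well then scaled between controls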
A number is an active result; 0 = inactive. An excerpt weighted towards active compounds, which were near 1.8% of everything screened.

SMILES | CHRM5 antagonist | CHRM5 PAM | CHRM4 PAM | CHRM5 agonist | CHRM4 antagonist | M4 ag
Cc1ccc(S(=O)(=O)CCC#N)cc1 | 0 | 0 | 0 | 0 | 0 | 0
C/C(=N\OCc1ccc(C#N)cc1)c1ccccc1 | 0 | 0 | 0 | 0 | 0 | 0
O=C(O)COc1cccc2ccccc12 | 0 | 0 | 0 | 0 | 0 | 0
CCCCN(CCCC)CCCN1CC(=O)N2[C@@H](Cc3c([nH]c4ccccc34)C2(C)C)C1=O | 0 | 0 | 0 | 0 | 86 | 0
Cc1cccc(OCC(=O)Nc2ccc(NC(=O)c3ccco3)cc2)c1 | 0 | 0 | 0 | 0 | 0 | 0
Cc1ccc(CC(=O)NCCS(=O)c2ccc(C)cc2)cc1 (centres undefined) | 0 | 0 | 0 | 0 | 0 | 0
CCOC(=O)C1=C(C)NC(C)=C(C(=O)OCC)C1C(=O)OCC(=O)NC1CCCCC1 | 0 | 0 | 0 | 0 | 0 | 0
c1ccc2c(c1)nc1n2CC2CON(C3CCCCC3)C12 (centres undefined) | 0 | 0 | 25 | 0 | 0 | 0
O=[N+]([O-])c1cc2oc3c(c2c(C=NCc2ccccc2)c1O)CCCC3 | 0 | 0 | 0 | 0 | 35.3 | 0
C=CCCC1(C)C(=O)N(c2ccccc2)c2ccccc21 (centres undefined) | 0 | 25 | 0 | 0 | 0 | 0
Cc1ccc(NC(=O)c2ccc(-n3cncn3)c([N+](=O)[O-])c2)cc1 | 0 | 0 | 0 | 0 | 0 | 0
CC(=O)Nc1ccc(Nc2nc3ccccc3nc2NS(=O)(=O)c2ccc(Cl)c([N+](=O)[O-])c2)cc1 | 0 | 0 | 0 | 0 | 0 | 0
COc1ccc(/C=C/C(=O)NC(=S)NNC(=O)c2cnccn2)cc1 | 0 | 0 | 0 | 0 | 0 | 0
CCCC(=O)Nc1ccc(C(=O)NNC(=S)NC(=O)c2cccs2)cc1 | 0 | 0 | 0 | 0 | 0 | 0
CC(C(=O)OCC(=O)Nc1ccc(S(=O)(=O)N2CCCCC2)cc1)N1C(=O)c2ccccc2C1=O (centres undefined) | 0 | 0 | 0 | 0 | 0 | 0
CC1Oc2ccccc2N(CC(=O)NCc2ccccc2)C1=O (centres undefined) | 0 | 0 | 23.4 | 0 | 0 | 0
CCOC(CNC(=O)C(=O)Nc1cc2c3c(c1)CCC(=O)N3CCC2)OCC | 0 | 0 | 0 | 0 | 0 | 0
CCCCN1CCc2c(c3ccccc3n2Cc2ccccc2)C1 | 0 | 0 | 0 | 0 | 0 | 0
O=C(/C=C/c1c(F)cccc1Cl)c1ccc(O)cc1 | 0 | 0 | 0 | 0 | 39 | 0
CC(=O)Oc1ccccc1Cn1c(C)c(C(=O)N(C)Cc2ccc(F)cc2)sc1=O | 0 | 0 | 0 | 0 | 0 | 0
Oc1ccccc1CN1CCC(C(O)(c2ccccc2)c2ccccc2)CC1 | 0 | 0 | 0 | 0 | 0 | 0
O=C1[C@@H]2Cc3c([nH]c4ccccc34)CN2C(=O)CN1CCCO | 0 | 0 | 0 | 0 | 0 | 0
O=C(N/N=C\c1cn(-c2ccccc2)nc1-c1ccccc1)c1ccc(Br)o1 | 0 | 0 | 0 | 0 | 27 | 0
O=C(NC1CC1)C1CCN(C2CCN(C(=O)/C=C/c3cccc(F)c3F)CC2)CC1 | 0 | 0 | 0 | 0 | 0 | 0
CC(C)C(=O)Nc1ccc(-c2nc3ncccc3o2)cc1 | 29.8 | 0 | 0 | 0 | 0 | 0
c1ccc(N2OCC3Cn4c(nc5ccccc54)C32)cc1 (centres undefined) | 0 | 0 | 24 | 0 | 0 | 0
COc1ccc(CCNc2c(C)c(C)nc3ncnn23)cc1 | 29 | 0 | 0 | 0 | 0 | 0
O=C1CCCN1CCCNCC(O)c1ccccc1 (centres undefined) | 0 | 0 | 0 | 0 | 0 | 0
CN1C(=O)c2cccc3c(N(C)C)ccc(c23)C1=O | 0 | 0 | 0 | 41 | 0 | 0
